Source: ChEMBL document CHEMBL1944546, “Structure-activity relationships of novel alkylides: 3-O-arylalkyl clarithromycin derivatives with improved antibacterial activities” (2012)
≈ marks a conversion by molar mass, not a printed value.

What was measured:
[1] = system: Streptococcus pneumoniae; test: Antibacterial activity against erythromycin-susceptible Streptococcus pneumoniae ATCC 49619 by broth microdilution method; format: functional
Method in brief: (§1)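 MIC read by broth microdilution following CLSI (2010) guidance. The clinical isolates were identified by 16S rDNA sequencing and labelled by genotype and phenotype. S. aureus ATCC 29213 and S. pneumoniae ATCC 49619 were the control strains. Azithromycin, clarithromycin and 3-OH-clarithromycin were run as reference compounds.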

[2] = system: Staphylococcus haemolyticus; test: Antibacterial activity against methicillin-resistant, coagulase-negative, constitutive MLS-resistant Staphylococcus haemolyticus PU 19 by broth microdilution method; format: functional
Method in brief: (§2)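 MIC by broth microdilution following CLSI (2010) recommendations, using clinical isolates identified by 16S rDNA sequencing and labelled by genotype and phenotype. S. aureus ATCC 29213 and S. pneumoniae ATCC 49619 were run as control strains, and azithromycin, clarithromycin and 3-OH-clarithromycin were tested as reference agents.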

[3] = system: Staphylococcus aureus; test: Antibacterial activity against erythromycin-susceptible Staphylococcus aureus ATCC 29213 by broth microdilution method; format: functional; method in brief: as §1
[4] = system: Streptococcus pneumoniae; test: Antibacterial activity against penicillin-susceptible, constitutive MLS-resistant Streptococcus pneumoniae PU 27 by broth microdilution method; format: functional; method in brief: as §2
[5] = system: Staphylococcus aureus; test: Antibacterial activity against methicillin-, inducible MLS-resistant Staphylococcus aureus PU 32 by broth microdilution method
[6] = system: Streptococcus pneumoniae; test: Antibacterial activity against penicillin-, constitutive MLS-resistant Streptococcus pneumoniae PU 11 by broth microdilution method; format: functional; method in brief: as §2
[7] = system: Streptococcus pneumoniae; test: Antibacterial activity against efflux,penicillin-susceptible Streptococcus pneumoniae PU 09 by broth microdilution method; format: functional; method in brief: as §1
[8] = system: Streptococcus pyogenes; test: Antibacterial activity against erythromycin-susceptible Streptococcus pyogenes A 3 by broth microdilution method; format: functional; method in brief: as §1
[9] = system: Staphylococcus aureus; test: Antibacterial activity against methicillin-susceptible, inducible MLS-resistant Staphylococcus aureus PU 64 by broth microdilution method; format: functional; method in brief: as §2
[10] = system: Streptococcus dysgalactiae; test: Antibacterial activity against efflux, erythromycin-resistant Streptococcus dysgalactiae A 1 by broth microdilution method; format: functional; method in brief: as §2
[11] = system: Staphylococcus epidermidis; test: Antibacterial activity against methicillin-resistant, constitutive MLS-resistant Staphylococcus epidermidis E2 by broth microdilution method; format: functional; method in brief: as §2
[12] = system: Staphylococcus epidermidis; test: Antibacterial activity against methicillin-susceptible, inducible MLS-resistant Staphylococcus epidermidis E1 by broth microdilution method; format: functional; method in brief: as §2
[13] = system: Streptococcus pyogenes; test: Antibacterial activity against constitutive MLS-resistant Streptococcus pyogenes A 2 by broth microdilution method; format: functional; method in brief: as §2
[14] = system: Staphylococcus aureus; test: Antibacterial activity against methicillin-, constitutive MLS-resistant […] by broth microdilution method; format: functional; method in brief: as §2
[15] = system: Staphylococcus hominis; test: Antibacterial activity against methicillin-resistant, coagulase-negative, inducible MLS-resistant Staphylococcus hominis E3 by broth microdilution method; format: functional; method in brief: as §2

SMILES	MIC [1] [µg/mL]	MIC [2] [µg/mL]	MIC [3] [µg/mL]	MIC [4] [µg/mL]	MIC [5] [µg/mL]	MIC [6] [µg/mL]	MIC [7] [µg/mL]	MIC [8] [µg/mL]	MIC [9] [µg/mL]	MIC [10] [µg/mL]	MIC [11] [µg/mL]	MIC [12] [µg/mL]	MIC [13] [µg/mL]	MIC [14] [µg/mL]	MIC [15] [µg/mL]
CC[C@H]1OC(=O)[C@H](C)[C@@H](OC/C=C/c2cncc3ccccc23)[C@H](C)[C@@H](O[C@@H]2O[C@H](C)C[C@H](N(C)C)[C@H]2O)[C@](C)(OC)C[C@@H](C)/C(=N\OCc2ccccc2Cl)[C@H](C)[C@H]2OC(=O)O[C@@]21C	16 (≈ 17.3 µM)	128 (≈ 139 µM)	64 (≈ 69.4 µM)	32 (≈ 34.7 µM)	256 (≈ 277 µM)	32 (≈ 34.7 µM)	16 (≈ 17.3 µM)								
C=CCO[C@H]1[C@H](C)[C@@H](O[C@@H]2O[C@H](C)C[C@H](N(C)C)[C@H]2O)[C@](C)(OC)C[C@@H](C)/C(=N\O)[C@H](C)[C@@H](O)[C@](C)(O)[C@@H](CC)OC(=O)[C@@H]1C	16 (≈ 24.8 µM)	> 256	256 (≈ 397 µM)	128 (≈ 198 µM)	128 (≈ 198 µM)	> 256	32 (≈ 49.6 µM)								
C=CCO[C@H]1[C@H](C)[C@@H](O[C@@H]2O[C@H](C)C[C@H](N(C)C)[C@H]2O)[C@](C)(OC)C[C@@H](C)C(=O)[C@H](C)[C@@H](O)[C@](C)(O)[C@@H](CC)OC(=O)[C@@H]1C	32 (≈ 50.8 µM)	> 256	> 256	128 (≈ 203 µM)	256 (≈ 406 µM)	> 256	64 (≈ 102 µM)								
C=CCO[C@H]1[C@H](C)[C@@H](O[C@@H]2O[C@H](C)C[C@H](N(C)C)[C@H]2O)[C@](C)(OC)C[C@@H](C)C(=O)N[C@H](C)[C@@H](O)[C@](C)(O)[C@@H](CC)OC(=O)[C@@H]1C	> 256	> 256	> 256	> 256	> 256	> 256	> 256								
CC[C@H]1OC(=O)[C@H](C)[C@@H](O/C=C\Cc2cncnc2)[C@H](C)[C@@H](O[C@@H]2O[C@H](C)C[C@H](N(C)C)[C@H]2O)[C@](C)(OC)C[C@@H](C)/C(=N\O)[C@H](C)[C@@H](O)[C@]1(C)O	0.064 (≈ 0.0885 µM)	> 256	0.064 (≈ 0.0885 µM)	16 (≈ 22.1 µM)	0.064 (≈ 0.0885 µM)	128 (≈ 177 µM)	0.25 (≈ 0.346 µM)								
CC[C@H]1OC(=O)[C@H](C)[C@@H](OCCCc2cncnc2)[C@H](C)[C@@H](O[C@@H]2O[C@H](C)C[C@H](N(C)C)[C@H]2O)[C@](C)(OC)C[C@@H](C)/C(=N\OCc2ccccc2Cl)[C@H](C)[C@H]2OC(=O)O[C@@]21C	1 (≈ 1.14 µM)	> 256	16 (≈ 18.3 µM)	32 (≈ 36.6 µM)	16 (≈ 18.3 µM)	> 256	2 (≈ 2.28 µM)	1 (≈ 1.14 µM)	> 256	4 (≈ 4.57 µM)	> 256	> 256	32 (≈ 36.6 µM)	> 256	> 256
CC[C@H]1OC(=O)[C@H](C)[C@@H](OCC#Cc2cccnc2)[C@H](C)[C@@H](O[C@@H]2O[C@H](C)C[C@H](N(C)C)[C@H]2O)[C@](C)(OC)C[C@@H](C)/C(=N\OCc2ccccc2Cl)[C@H](C)[C@H]2OC(=O)O[C@@]21C	16 (≈ 18.4 µM)	64 (≈ 73.5 µM)	64 (≈ 73.5 µM)		64 (≈ 73.5 µM)	32 (≈ 36.8 µM)									
CC[C@H]1OC(=O)[C@H](C)[C@@H](OC/C=C/c2cccnc2)[C@H](C)[C@@H](O[C@@H]2O[C@H](C)C[C@H](N(C)C)[C@H]2O)[C@](C)(OC)C[C@@H](C)/C(=N\OCc2ccccc2Cl)[C@H](C)[C@H]2OC(=O)O[C@@]21C	4 (≈ 4.58 µM)	32 (≈ 36.7 µM)	32 (≈ 36.7 µM)	16 (≈ 18.3 µM)	32 (≈ 36.7 µM)	16 (≈ 18.3 µM)	8 (≈ 9.17 µM)								
CC[C@H]1OC(=O)[C@H](C)[C@@H](OCC#Cc2cncnc2)[C@H](C)[C@@H](O[C@@H]2O[C@H](C)C[C@H](N(C)C)[C@H]2O)[C@](C)(OC)C[C@@H](C)/C(=N\OCc2ccccc2Cl)[C@H](C)[C@H]2OC(=O)O[C@@]21C	16 (≈ 18.4 µM)	32 (≈ 36.7 µM)	32 (≈ 36.7 µM)		32 (≈ 36.7 µM)	32 (≈ 36.7 µM)									
CC[C@H]1OC(=O)[C@H](C)[C@@H](OC/C=C/c2ccc(-n3ccnc3)cc2)[C@H](C)[C@@H](O[C@@H]2O[C@H](C)C[C@H](N(C)C)[C@H]2O)[C@](C)(OC)C[C@@H](C)/C(=N\OCc2ccccc2Cl)[C@H](C)[C@H]2OC(=O)O[C@@]21C	16 (≈ 17.1 µM)	32 (≈ 34.1 µM)	32 (≈ 34.1 µM)	32 (≈ 34.1 µM)	32 (≈ 34.1 µM)	32 (≈ 34.1 µM)	16 (≈ 17.1 µM)								
CC[C@H]1OC(=O)[C@H](C)[C@@H](OC/C=C/c2cncnc2)[C@H](C)[C@@H](O[C@@H]2O[C@H](C)C[C@H](N(C)C)[C@H]2O)[C@](C)(OC)C[C@@H](C)/C(=N\OCc2ccccc2Cl)[C@H](C)[C@H]2OC(=O)O[C@@]21C	4 (≈ 4.58 µM)	64 (≈ 73.3 µM)	64 (≈ 73.3 µM)		64 (≈ 73.3 µM)	32 (≈ 36.6 µM)									
CC[C@H]1OC(=O)[C@H](C)[C@@H](O/C=C\Cc2cncnc2)[C@H](C)[C@@H](O[C@@H]2O[C@H](C)C[C@H](N(C)C)[C@H]2O)[C@](C)(OC)C[C@@H](C)/C(=N\OCc2ccccc2Cl)[C@H](C)[C@H]2OC(=O)O[C@@]21C	0.25 (≈ 0.286 µM)	64 (≈ 73.3 µM)	8 (≈ 9.16 µM)		32 (≈ 36.6 µM)	32 (≈ 36.6 µM)									
CC[C@H]1OC(=O)[C@H](C)[C@@H](O)[C@H](C)[C@@H](O[C@@H]2O[C@H](C)C[C@H](N(C)C)[C@H]2O)[C@](C)(OC)C[C@@H](C)C(=O)[C@H](C)[C@@H](O)[C@]1(C)O	64 (≈ 109 µM)	> 256	> 256	128 (≈ 217 µM)	> 256	> 256	128 (≈ 217 µM)								
CC[C@H]1OC(=O)[C@H](C)[C@@H](O/C=C\Cc2cncnc2)[C@H](C)[C@@H](O[C@@H]2O[C@H](C)C[C@H](N(C)C)[C@H]2O)[C@](C)(OC)C[C@@H](C)/C(=N\OCc2ccccc2)[C@H](C)[C@H]2OC(=O)O[C@@]21C	0.25 (≈ 0.298 µM)	64 (≈ 76.3 µM)	2 (≈ 2.38 µM)	16 (≈ 19.1 µM)	1 (≈ 1.19 µM)	32 (≈ 38.1 µM)	1 (≈ 1.19 µM)								
CC[C@H]1OC(=O)[C@H](C)[C@@H](OC/C=C/c2cncnc2)[C@H](C)[C@@H](O[C@@H]2O[C@H](C)C[C@H](N(C)C)[C@H]2O)[C@](C)(OC)C[C@@H](C)/C(=N\OCc2ccccc2)[C@H](C)[C@H]2OC(=O)O[C@@]21C	2 (≈ 2.38 µM)	> 256	32 (≈ 38.1 µM)	64 (≈ 76.3 µM)	32 (≈ 38.1 µM)	64 (≈ 76.3 µM)	4 (≈ 4.77 µM)								
CC[C@H]1OC(=O)[C@H](C)[C@@H](O/C=C\Cc2cncnc2)[C@H](C)[C@@H](O[C@@H]2O[C@H](C)C[C@H](N(C)C)[C@H]2O)[C@](C)(OC)C[C@@H](C)/C(=N\OCc2ccccc2)[C@H](C)[C@@H](O)[C@]1(C)O	2 (≈ 2.46 µM)	> 256	32 (≈ 39.4 µM)	32 (≈ 39.4 µM)	4 (≈ 4.92 µM)	64 (≈ 78.7 µM)	2 (≈ 2.46 µM)								
